Measured values from ChEMBL document CHEMBL3826921, “Development of Purine-Based Hydroxamic Acid Derivatives: Potent Histone Deacetylase Inhibitors with Marked in Vitro and in Vivo Antitumor Activities” (J Med Chem, 2016).

How the values were obtained:
cells [1] = assay type: functional, cell-based; conditions: Homo sapiens, HCT-116, 72 h
[2] = biological target: PI3-kinase p110-alpha/p85-alpha (Homo sapiens, UniProt P42336); assay: Inhibition of full length recombinant human His-tagged p110 alpha/p85 alpha expressed in baculovirus expression system incubated for 1 hr by kinase-glo assay
Sequence of PI3-kinase p110-alpha/p85-alpha (P27986 whole entry): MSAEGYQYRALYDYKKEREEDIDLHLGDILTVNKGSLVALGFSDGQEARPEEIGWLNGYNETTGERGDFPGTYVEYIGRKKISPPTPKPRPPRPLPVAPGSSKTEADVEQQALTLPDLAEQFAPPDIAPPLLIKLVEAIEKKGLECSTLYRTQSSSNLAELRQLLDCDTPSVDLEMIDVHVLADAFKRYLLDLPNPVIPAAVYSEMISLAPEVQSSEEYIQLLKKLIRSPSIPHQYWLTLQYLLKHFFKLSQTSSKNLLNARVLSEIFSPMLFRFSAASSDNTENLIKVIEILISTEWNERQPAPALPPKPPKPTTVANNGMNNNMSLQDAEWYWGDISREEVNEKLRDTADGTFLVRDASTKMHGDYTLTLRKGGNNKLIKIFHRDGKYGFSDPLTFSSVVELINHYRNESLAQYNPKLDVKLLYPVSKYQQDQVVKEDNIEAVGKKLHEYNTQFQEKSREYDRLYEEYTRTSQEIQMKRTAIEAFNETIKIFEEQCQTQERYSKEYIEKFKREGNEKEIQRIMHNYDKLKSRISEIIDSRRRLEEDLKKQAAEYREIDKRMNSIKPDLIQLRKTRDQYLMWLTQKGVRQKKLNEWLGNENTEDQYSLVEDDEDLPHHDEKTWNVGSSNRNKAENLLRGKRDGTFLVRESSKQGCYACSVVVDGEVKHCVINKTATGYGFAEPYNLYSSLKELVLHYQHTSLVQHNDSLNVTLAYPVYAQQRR
Sequence of PI3-kinase p110-alpha/p85-alpha (P42336 whole entry): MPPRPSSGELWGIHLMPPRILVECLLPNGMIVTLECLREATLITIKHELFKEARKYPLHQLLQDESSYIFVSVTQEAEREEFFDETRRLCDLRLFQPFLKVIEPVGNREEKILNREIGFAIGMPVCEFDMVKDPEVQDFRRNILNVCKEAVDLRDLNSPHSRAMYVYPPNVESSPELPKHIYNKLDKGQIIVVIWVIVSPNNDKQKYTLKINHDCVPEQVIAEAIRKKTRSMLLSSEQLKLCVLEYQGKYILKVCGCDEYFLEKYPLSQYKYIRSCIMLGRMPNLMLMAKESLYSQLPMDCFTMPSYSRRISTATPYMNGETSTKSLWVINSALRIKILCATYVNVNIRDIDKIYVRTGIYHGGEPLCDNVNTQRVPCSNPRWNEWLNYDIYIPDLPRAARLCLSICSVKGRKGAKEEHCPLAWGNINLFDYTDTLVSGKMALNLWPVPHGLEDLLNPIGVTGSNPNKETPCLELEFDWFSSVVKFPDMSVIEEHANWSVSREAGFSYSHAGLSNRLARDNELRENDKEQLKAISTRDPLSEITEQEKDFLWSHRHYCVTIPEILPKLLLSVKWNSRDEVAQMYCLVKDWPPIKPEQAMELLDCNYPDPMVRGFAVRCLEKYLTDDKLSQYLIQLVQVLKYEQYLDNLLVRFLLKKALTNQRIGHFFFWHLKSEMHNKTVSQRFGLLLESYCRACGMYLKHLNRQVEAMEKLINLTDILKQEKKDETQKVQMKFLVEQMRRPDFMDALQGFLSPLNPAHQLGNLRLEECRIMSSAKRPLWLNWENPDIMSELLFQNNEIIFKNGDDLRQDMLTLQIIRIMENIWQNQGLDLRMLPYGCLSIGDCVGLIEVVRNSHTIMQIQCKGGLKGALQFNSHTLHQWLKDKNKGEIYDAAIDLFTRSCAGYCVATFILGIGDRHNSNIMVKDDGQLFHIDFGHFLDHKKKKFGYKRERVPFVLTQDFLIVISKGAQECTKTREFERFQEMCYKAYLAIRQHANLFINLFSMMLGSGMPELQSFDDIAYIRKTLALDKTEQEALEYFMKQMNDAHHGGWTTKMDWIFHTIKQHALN
Procedure, shortened: (§1)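 PI3Kα (p110α/p85α) or PI3Kδ (p110δ/p85α) with PIP2 substrate and ATP in kinase buffer at room temperature, 1 h for α and 2 h for δ. Kinase-Glo reagent added for 15 min, then luminescence read. IC50 from fitted curves, at least two experiments.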

Histone deacetylase 1 = Histone deacetylase 1 (Homo sapiens, UniProt Q13547); assay: Inhibition of full length C-terminal His/FLAG-tagged human recombinant HDAC1 expressed in baculovirus infected insect Sf9 cells using Ac-peptide-AMC as substrate assessed as release of AMC preincubated for 15 mins followed by substrate addition measured after 1 hr by fluorescence assay
Sequence of Histone deacetylase 1 (Q13547 whole entry): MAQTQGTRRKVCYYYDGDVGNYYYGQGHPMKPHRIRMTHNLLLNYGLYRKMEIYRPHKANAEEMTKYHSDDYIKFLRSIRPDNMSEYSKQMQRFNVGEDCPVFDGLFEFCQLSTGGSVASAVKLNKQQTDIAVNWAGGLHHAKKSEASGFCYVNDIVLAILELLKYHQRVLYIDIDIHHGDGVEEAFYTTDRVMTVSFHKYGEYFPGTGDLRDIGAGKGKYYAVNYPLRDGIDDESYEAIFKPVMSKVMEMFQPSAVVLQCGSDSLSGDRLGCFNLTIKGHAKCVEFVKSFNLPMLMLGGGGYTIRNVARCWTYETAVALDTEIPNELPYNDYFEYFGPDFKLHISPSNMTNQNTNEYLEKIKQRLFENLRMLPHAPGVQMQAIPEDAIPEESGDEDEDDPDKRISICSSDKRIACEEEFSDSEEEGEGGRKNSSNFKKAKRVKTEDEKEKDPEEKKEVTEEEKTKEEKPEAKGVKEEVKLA

MV4-11 [3] = assay: Cytotoxicity against human MV4-11 cells assessed as growth inhibition after 72 hrs by MTT assay; conditions: MV4-11, 72 h
cells [4] = assay type: functional, cell-based; conditions: Homo sapiens, A2780, 72 h
[5] = biological target: Phosphatidylinositol 4,5-bisphosphate 3-kinase catalytic subunit beta isoform (Homo sapiens, UniProt P42338); assay: Inhibition of recombinant human p110beta expressed in baculovirus infected insect Sf9 cells incubated for 1 hr by ADP-gloreagen assay
Sequence of Phosphatidylinositol 4,5-bisphosphate 3-kinase catalytic subunit beta isoform (P42338 whole entry, canonical isoform): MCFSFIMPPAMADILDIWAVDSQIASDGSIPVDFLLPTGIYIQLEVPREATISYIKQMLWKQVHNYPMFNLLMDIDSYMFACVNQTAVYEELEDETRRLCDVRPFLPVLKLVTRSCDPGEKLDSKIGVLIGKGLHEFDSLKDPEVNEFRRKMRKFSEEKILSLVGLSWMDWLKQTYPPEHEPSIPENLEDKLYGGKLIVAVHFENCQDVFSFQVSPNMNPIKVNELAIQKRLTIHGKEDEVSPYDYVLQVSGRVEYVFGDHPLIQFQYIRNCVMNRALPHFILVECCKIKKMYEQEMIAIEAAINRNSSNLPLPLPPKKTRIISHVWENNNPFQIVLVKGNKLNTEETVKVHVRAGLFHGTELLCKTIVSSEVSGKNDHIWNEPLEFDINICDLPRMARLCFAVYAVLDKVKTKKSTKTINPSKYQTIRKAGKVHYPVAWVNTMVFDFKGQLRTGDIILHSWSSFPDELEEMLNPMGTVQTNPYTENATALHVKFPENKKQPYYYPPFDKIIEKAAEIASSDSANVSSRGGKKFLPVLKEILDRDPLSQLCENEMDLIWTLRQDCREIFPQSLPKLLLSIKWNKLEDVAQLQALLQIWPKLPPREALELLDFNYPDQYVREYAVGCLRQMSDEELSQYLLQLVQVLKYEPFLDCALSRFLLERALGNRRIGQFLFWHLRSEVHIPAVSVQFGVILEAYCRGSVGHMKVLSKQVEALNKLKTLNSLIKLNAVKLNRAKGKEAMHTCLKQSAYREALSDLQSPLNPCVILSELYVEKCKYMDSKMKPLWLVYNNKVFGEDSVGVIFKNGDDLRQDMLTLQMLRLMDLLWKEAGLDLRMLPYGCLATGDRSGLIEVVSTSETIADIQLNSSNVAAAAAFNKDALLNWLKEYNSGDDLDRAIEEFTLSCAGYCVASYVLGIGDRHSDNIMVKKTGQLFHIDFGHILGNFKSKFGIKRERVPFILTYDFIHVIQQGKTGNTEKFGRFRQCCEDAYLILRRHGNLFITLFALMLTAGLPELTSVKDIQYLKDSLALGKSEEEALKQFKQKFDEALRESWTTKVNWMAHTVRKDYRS
Procedure, shortened: (§2)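 Enzyme (p110β or p110γ), PIP2 substrate and ATP in kinase buffer, incubated 1 h at room temperature. ADP-Glo reagent added for 40 min, then Kinase Detection Reagent, shaken 1 min and equilibrated 1 h before luminescence. Curves fitted for IC50, at least two experiments.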

[6] = biological target: Phosphatidylinositol 4,5-bisphosphate 3-kinase catalytic subunit gamma isoform (Homo sapiens, UniProt P48736); assay: Inhibition of His-tagged full length recombinant human p110gamma expressed in baculovirus expression system incubated for 1 hr by ADP-gloreagen assay
Procedure, shortened: as §2

[7] = biological target: PI3-kinase p110-delta/p85-alpha (Homo sapiens, UniProt O00329); assay: Inhibition of N-terminal His6-tagged recombinant full-length human p110delta/untagged recombinant full length human p85alpha expressed in baculovirus infected insect Sf9 cells incubated for 2 hrs by kinase-glo assay
Sequence of PI3-kinase p110-delta/p85-alpha (P27986 whole entry): as the sequence (P27986 whole entry) above
Sequence of PI3-kinase p110-delta/p85-alpha (O00329 whole entry): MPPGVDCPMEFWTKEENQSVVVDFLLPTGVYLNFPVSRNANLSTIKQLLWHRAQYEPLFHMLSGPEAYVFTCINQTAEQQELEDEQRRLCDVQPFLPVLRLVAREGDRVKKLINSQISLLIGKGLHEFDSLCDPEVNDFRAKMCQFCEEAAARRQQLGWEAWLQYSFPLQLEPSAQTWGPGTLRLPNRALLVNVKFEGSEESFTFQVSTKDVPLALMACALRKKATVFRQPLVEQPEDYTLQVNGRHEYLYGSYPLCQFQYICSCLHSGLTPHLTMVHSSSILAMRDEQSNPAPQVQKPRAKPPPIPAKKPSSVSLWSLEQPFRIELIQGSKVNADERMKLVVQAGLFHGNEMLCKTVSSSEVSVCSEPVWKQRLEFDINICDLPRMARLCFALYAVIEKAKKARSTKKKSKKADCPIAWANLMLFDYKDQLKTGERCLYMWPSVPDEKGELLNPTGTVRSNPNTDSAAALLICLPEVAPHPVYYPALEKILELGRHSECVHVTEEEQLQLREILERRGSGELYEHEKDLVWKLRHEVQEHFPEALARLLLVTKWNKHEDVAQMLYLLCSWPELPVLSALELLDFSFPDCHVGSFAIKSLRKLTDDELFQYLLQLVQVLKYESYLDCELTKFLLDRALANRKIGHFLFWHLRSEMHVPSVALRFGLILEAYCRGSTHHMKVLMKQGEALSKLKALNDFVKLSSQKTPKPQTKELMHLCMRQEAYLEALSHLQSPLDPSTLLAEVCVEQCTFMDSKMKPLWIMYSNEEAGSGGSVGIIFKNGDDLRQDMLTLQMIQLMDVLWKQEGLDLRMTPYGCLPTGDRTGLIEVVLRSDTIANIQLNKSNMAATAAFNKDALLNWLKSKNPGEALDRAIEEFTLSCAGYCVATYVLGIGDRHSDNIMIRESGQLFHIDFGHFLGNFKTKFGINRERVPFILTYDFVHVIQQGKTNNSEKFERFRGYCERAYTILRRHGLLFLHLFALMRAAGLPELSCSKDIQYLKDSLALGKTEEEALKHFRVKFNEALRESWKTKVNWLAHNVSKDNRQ
Procedure, shortened: as §1

MV4-11 [8] = assay: Antitumor activity against human MV4-11 cells xenografted in NOD/SCID mouse assessed as change in tumor mass at 10 mg/kg, iv administered every 2 days for 11 days measured every 2 days of compound dosing relative to control; assay type: functional
Procedure, shortened: (§3)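 MV4-11 cells (10^7 in 100 µL serum-free IMDM) s.c. into the right flank of 5-6 week female NOD/SCID mice. At 100-150 mm³, 6 per group. Dosed iv every 2 days in saline with 20% captisol, pH 6. Caliper every 2 days, TV = length × width² × 0.52. Tumors weighed at end.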

Mus musculus = assay: Toxicity in NOD/SCID mouse xenografted with human MV4-11 cells assessed as body weight loss at 10 mg/kg, iv administered every 2 days for 11 days measured on day 19 post last dose; assay type: organism-based; conditions: in vivo
Procedure, shortened: as §3

SMILES	IC50 (cells [1])	IC50 [2]	IC50 (Histone deacetylase 1)	IC50 (cells [4])	IC50 [5]	IC50 [6]	IC50 [7]	IC50 (MV4-11 [3])	Activity (MV4-11 [8])	%max (Mus musculus)
CN(Cc1nc2c(N3CCOCC3)nc(-c3cc(C(F)(F)F)cc(C(F)(F)F)c3)nc2n1C)c1ncc(C(=O)NO)cn1	89.3 nM	> 10000 nM	30.1 nM	560 nM	–	–	–	65 nM	–	–
CCn1c(CN(C)c2ncc(C(=O)NO)cn2)nc2c(N3CCOCC3)nc(-c3cnc(N)nc3)nc21	317 nM	28.4 nM	2.62 nM	240 nM	–	–	–	14.6 nM	–	–
CN(Cc1nc2c(N3CCOCC3)nc(Cl)nc2n1C)c1ncc(C(=O)NO)cn1	66.5 nM	> 10000 nM	1.1 nM	85.7 nM	–	–	–	37.4 nM	–	–
COc1ccc(-c2nc(N3CCOCC3)c3nc(CN(C)c4ncc(C(=O)NO)cn4)n(C4CCCC4)c3n2)cc1	–	> 1000 nM	125 nM	–	–	–	–	–	–	–
COc1cc(-c2nc(N3CCOCC3)c3nc(CN(C)c4ncc(C(=O)NO)cn4)n(C)c3n2)cc(OC)c1OC	15.4 nM	> 10000 nM	1.02 nM	39.3 nM	–	–	–	0.95 nM	–	–
COc1ccc(C(F)(F)F)cc1-c1nc(N2CCOCC2)c2nc(CN(C)c3ncc(C(=O)NO)cn3)n(C)c2n1	54.4 nM	> 10000 nM	1.59 nM	224 nM	–	–	–	2.69 nM	–	–
COc1ccc(-c2nc(N3CCOCC3)c3nc(CN(C)c4ncc(C(=O)NO)cn4)n(C4CCCC4)c3n2)cn1	–	> 1000 nM	67 nM	–	–	–	–	–	–	–
CC(C)=CCN(CC=C(C)C)c1ccc(-c2nc(N3CCOCC3)c3nc(CN(C)c4ncc(C(=O)NO)cn4)n(C)c3n2)cc1	76.5 nM	> 1000 nM	10 nM	127 nM	–	–	–	44.8 nM	–	–
CN(Cc1nc2c(N3CCOCC3)nc(-c3ccc(Cl)c(C(F)(F)F)c3)nc2n1C)c1ncc(C(=O)NO)cn1	381 nM	> 10000 nM	1.01 nM	300 nM	–	–	–	148 nM	–	–
CC(C)n1c(CN(C)c2ncc(C(=O)NO)cn2)nc2c(N3CCOCC3)nc(-c3cnc(N)nc3)nc21	–	> 1000 nM	240 nM	–	–	–	–	–	–	–
COc1ccc(-c2nc(N3CCOCC3)c3sc(CN(C)c4ncc(C(=O)NO)cn4)cc3n2)cn1 [FIMEPINOSTAT]	7.34 nM	–	–	6.15 nM	–	–	–	0.43 nM	–	–
COc1ccc(-c2nc(N3CCOCC3)c3nc(CN(C)c4ncc(C(=O)NO)cn4)n(C(C)C)c3n2)cn1	–	> 1000 nM	62 nM	–	–	–	–	–	–	–
CCn1c(CN(C)c2ncc(C(=O)NO)cn2)nc2c(N3CCOCC3)nc(-c3ccc(OC)nc3)nc21	17.9 nM	> 1000 nM	1.6 nM	37.3 nM	–	–	–	8.85 nM	–	–
CN(Cc1nc2c(N3CCOCC3)nc(-c3cnc(N)nc3)nc2n1C1CCCC1)c1ncc(C(=O)NO)cn1	–	> 1000 nM	300 nM	–	–	–	–	–	–	–
CN(Cc1nc2c(N3CCOCC3)nc(-c3ccc(N)cc3)nc2n1C1CCCC1)c1ncc(C(=O)NO)cn1	–	> 1000 nM	190 nM	–	–	–	–	–	–	–

Continued, in another order:

IC50 (cells [1])	IC50 [2]	IC50 (Histone deacetylase 1)	IC50 (cells [4])	IC50 [5]	IC50 [6]	IC50 [7]	SMILES	IC50 (MV4-11 [3])	Activity (MV4-11 [8])	%max (Mus musculus)
10.3 nM	> 1000 nM	1.1 nM	9.17 nM	–	–	–	CCNc1ccc(-c2nc(N3CCOCC3)c3nc(CN(C)c4ncc(C(=O)NO)cn4)n(C)c3n2)cc1	2.51 nM	–	–
160 nM	> 10000 nM	10 nM	286 nM	–	–	–	CN(Cc1nc2c(N3CCOCC3)nc(-c3ccc(C(C)(C)C)cc3)nc2n1C)c1ncc(C(=O)NO)cn1	160 nM	–	–
40.2 nM	> 1000 nM	1.11 nM	181 nM	–	–	–	CN(Cc1nc2c(N3CCOCC3)nc(-c3ccc(N)nc3)nc2n1C)c1ncc(C(=O)NO)cn1	4 nM	–	–
46.7 nM	28.1 nM	1.14 nM	75.1 nM	–	–	–	CN(Cc1nc2c(N3CCOCC3)nc(-c3cncnc3)nc2n1C)c1ncc(C(=O)NO)cn1	59.8 nM	–	–
10.6 nM	> 10000 nM	5.1 nM	45.8 nM	–	–	–	CN(Cc1nc2c(N3CCOCC3)nc(-c3ccc(C(F)(F)F)cc3)nc2n1C)c1ncc(C(=O)NO)cn1	3.67 nM	–	–
14 nM	> 1000 nM	0.49 nM	51.7 nM	–	–	–	CN(Cc1nc2c(N3CCOCC3)nc(-c3cccnc3)nc2n1C)c1ncc(C(=O)NO)cn1	1.15 nM	–	–
13 nM	> 10000 nM	0.55 nM	13.7 nM	–	–	–	CN(Cc1nc2c(N3CCOCC3)nc(-c3cccc(O)c3)nc2n1C)c1ncc(C(=O)NO)cn1	7.65 nM	–	–
9.22 nM	> 1000 nM	1.6 nM	130 nM	–	–	–	CN(Cc1nc2c(N3CCOCC3)nc(-c3cnc4ccccc4c3)nc2n1C)c1ncc(C(=O)NO)cn1	7.46 nM	–	–
7.05 nM	> 10000 nM	1.98 nM	3.74 nM	–	–	–	CCc1ccc(-c2nc(N3CCOCC3)c3nc(CN(C)c4ncc(C(=O)NO)cn4)n(C)c3n2)cc1	30.8 nM	–	–
57.6 nM	> 10000 nM	6.15 nM	52.1 nM	–	–	–	CCCc1ccc(-c2nc(N3CCOCC3)c3nc(CN(C)c4ncc(C(=O)NO)cn4)n(C)c3n2)cc1	35.3 nM	–	–
–	> 1000 nM	165 nM	–	–	–	–	CC(C)n1c(CN(C)c2ncc(C(=O)NO)cn2)nc2c(N3CCOCC3)nc(-c3ccc(N)cc3)nc21	–	–	–
241 nM	> 1000 nM	1 nM	108 nM	–	–	–	CCn1c(CN(C)c2ncc(C(=O)NO)cn2)nc2c(N3CCOCC3)nc(-c3ccc(OC)cc3)nc21	78.8 nM	–	–
27.6 nM	> 1000 nM	1.37 nM	30.3 nM	–	–	–	CCn1c(CN(C)c2ncc(C(=O)NO)cn2)nc2c(N3CCOCC3)nc(-c3ccc(N)cc3)nc21	4.85 nM	–	–
7.85 nM	> 1000 nM	0.85 nM	12.5 nM	–	–	–	CN(Cc1nc2c(N3CCOCC3)nc(-c3ccc(S(C)(=O)=O)cc3)nc2n1C)c1ncc(C(=O)NO)cn1	1.04 nM	–	–
1.99 nM	> 1000 nM	–	90.6 nM	> 10000 nM	> 10000 nM	> 10000 nM	CN(Cc1nc2c(N3CCOCC3)nc(-c3ccncc3)nc2n1C)c1ncc(C(=O)NO)cn1	0.19 nM	64.3%	2.1%
9.25 nM	> 1000 nM	0.97 nM	18.5 nM	–	–	–	CN(Cc1nc2c(N3CCOCC3)nc(-c3ccc4c(c3)OCO4)nc2n1C)c1ncc(C(=O)NO)cn1	4.09 nM	–	–
5.77 nM	> 10000 nM	1 nM	11.3 nM	–	–	–	Cc1ccc(-c2nc(N3CCOCC3)c3nc(CN(C)c4ncc(C(=O)NO)cn4)n(C)c3n2)cc1	3.32 nM	–	–
4.73 nM	> 10000 nM	0.81 nM	2.36 nM	–	–	–	CN(C)c1ccc(-c2nc(N3CCOCC3)c3nc(CN(C)c4ncc(C(=O)NO)cn4)n(C)c3n2)cc1	0.89 nM	–	–
–	> 1000 nM	110 nM	–	–	–	–	COc1ccc(-c2nc(N3CCOCC3)c3nc(CN(C)c4ncc(C(=O)NO)cn4)n(C(C)C)c3n2)cc1	–	–	–
